The values below come from publication PMC2873867 (Journal of inorganic biochemistry, 2009).

One assay has as its target T1, LYP C129S (Homo sapiens, UniProt Q9Y2R2, C129S).
T1 sequence (Q9Y2R2 24-289 C129S limits assumed): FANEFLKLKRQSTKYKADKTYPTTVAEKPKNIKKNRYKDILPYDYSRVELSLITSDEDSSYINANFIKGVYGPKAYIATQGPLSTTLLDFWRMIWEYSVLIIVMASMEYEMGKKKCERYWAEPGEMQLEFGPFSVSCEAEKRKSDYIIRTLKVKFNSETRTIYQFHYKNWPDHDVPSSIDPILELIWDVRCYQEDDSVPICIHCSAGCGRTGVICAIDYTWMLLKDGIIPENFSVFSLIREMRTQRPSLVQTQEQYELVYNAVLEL
Briefly: Enzyme inhibition assay. The following applies: 5 nM enzyme, 1.5 μM DiFMUP. The format is biochemical. The gist of the method:
(§1)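 Single-mutant catalytic domains (C129S or C231S) at 5 nM final, each activated 30 min with 0.1 mM DTT. Triplicate kinetic fluorescence (360/455 nm, every 60 s, 30 min), averaged, converted to DiFMU by standard curve.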

A further assay concerns the target T2, LYP C231S (Homo sapiens, UniProt Q9Y2R2, C231S).
T2 sequence (Q9Y2R2 24-289 C231S limits assumed): T1 sequence (Q9Y2R2 24-289 C129S limits assumed) with S106C, C208S
Briefly: Enzyme inhibition assay. The format is biochemical. As to conditions: 5 nM enzyme, 1.5 μM DiFMUP. The gist of the method:
as §1

Assay [1] concerns the target T3, LYP C129/231S (Homo sapiens, UniProt Q9Y2R2, C129S/C231S).
T3 sequence (Q9Y2R2 24-289 C129S/C231S limits assumed): T1 sequence (Q9Y2R2 24-289 C129S limits assumed) with C208S
Briefly: Enzyme inhibition assay. The format is biochemical. The method, boiled down: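 LYP C129S/C231S catalytic domain at 20 nM final, preactivated with 0.1 mM DTT for 1 h. Test compound and 1.5 μM DiFMUP added in DMSO (5% final). Fluorescence (ex 360/em 455 nm) read every 60 s for 30 min, in triplicate, averaged, converted to DiFMU via standard curve.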

For assay [2], the target named is T4, LYP (Homo sapiens, UniProt Q9Y2R2).
T4 sequence (Q9Y2R2 24-289 limits assumed): T1 sequence (Q9Y2R2 24-289 C129S limits assumed) with S106C
The assay can be described thus: Mode of inhibition assay. The format is biochemical. The method, boiled down:
(§2)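 Catalytic domains (LYP and PTP-PEST 5 nM; LYP C129/231S 20 nM) in pH 6.5 Tris/NaCl/EDTA/DTT/Brij 35 buffer at room temperature. Activity measured across a series of DiFMUP concentrations with no test compound or several fixed test compound concentrations, triplicate at each substrate level. Reciprocal rate plotted against reciprocal substrate concentration for each inhibitor level (Lineweaver–Burk).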

The target in assay [3] is T5, PTP-PEST (Homo sapiens, UniProt Q05209).
T5 sequence (Q05209 28-293 limits assumed): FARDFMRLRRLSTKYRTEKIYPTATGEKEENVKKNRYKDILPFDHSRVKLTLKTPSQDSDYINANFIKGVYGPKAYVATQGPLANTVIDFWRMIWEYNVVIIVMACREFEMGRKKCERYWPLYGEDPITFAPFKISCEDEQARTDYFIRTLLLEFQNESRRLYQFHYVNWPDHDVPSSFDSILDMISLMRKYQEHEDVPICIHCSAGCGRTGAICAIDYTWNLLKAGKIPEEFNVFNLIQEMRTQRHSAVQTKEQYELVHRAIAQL
Briefly: Mode of inhibition assay. Type of assay: biochemical. The gist of the method:
as §2

Assay [4] addresses T3, LYP C129/231S. Briefly: Mode of inhibition assay. The format is biochemical. The method, boiled down: as §2
Another assay deals with Jurkat TAg cells. Briefly: Inhibition studies with JTAg cells. Type of assay: cell-based. The following applies: 50 μM, 1 h, western blot. The gist of the method:
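Jurkat TAg cells kept in log growth in supplemented RPMI 1640 (10% FBS). 20×10^6 cells treated for 1 h at room temperature with 50 μM test compound or DMSO (<2%), then split and stimulated 2 min with C305 hybridoma supernatant or left unstimulated. NP-40 lysates, Bradford-normalised, run on 10% SDS–PAGE. Blots probed for pLck Y394/Y505, pZAP-70 Y319 and pERK against total-protein controls, developed by ECL.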
Background: Immunoblotting shows a protein as a band on a membrane.

The target of assay [5] is T4, LYP. As to conditions: wild-type LYP; cited from earlier work.
Assay [6] concerns the target T5, PTP-PEST. The following applies: cited from earlier work.
For a further assay, the system named is HePTP. The following applies: cited from earlier work.
A further assay deals with CD45. As to conditions: cited from earlier work.
The mark [7] stands for this setting: read-out: Calculated Ki, from Lineweaver-Burk data.
The mark [8] stands for this setting: read-out: Estimated Ki from Dixon plot, Ki = -intersection point.

Where a chain is given by its changes, count along the chain named. Where two headings read alike, the source gives them in different places.

With `N#CCC[PH](CCC#N)([Au][Cl])c1ccccc1` [Complex 1, bis(cyanoethyl)phenylphosphine–Au(I)–Cl], the half-maximal inhibitory concentration (IC50) (usually the point on the concentration scale where inhibition reaches its midpoint) is 4 ± 0.2 µM at LYP C129S; 4 ± 0.8 µM at LYP C231S; 40 ± 4 µM at LYP C129/231S [1] (LYP C129/231S, 20 nM enzyme, 1.5 μM DiFMUP); 3.5 ± 0.1 µM at LYP [5]; greater than 80 µM at PTP-PEST [6]; greater than 50 µM with HePTP. Besides, in the assay on CD45, the IC50 is greater than 70 µM. Further, the “IC50 of LYP C129/231S relative to wild-type LYP and single mutants” value at LYP C129/231S [1] (fold higher) is listed as “roughly 10 fold”. Moreover, the values for the Mode of inhibition result at LYP [2] (Lineweaver-Burk plot), on PTP-PEST [3] (Lineweaver-Burk plot) and at LYP C129/231S [4] (Lineweaver-Burk plot) were “competitive inhibition”, “competitive inhibition” and “mixed-type inhibition”, respectively. Moreover, the inhibition constant (Ki) – broadly, the equilibrium dissociation constant of an inhibitor or competing ligand from its target – is 2.38 ± 1.1 µM at LYP [2] (setting [7]); roughly 1.2 µM on LYP [2] (setting [8]); 53.3 ± 16.3 µM on PTP-PEST [3] (setting [7]); roughly 80 µM at PTP-PEST [3] (setting [8]); 58.6 ± 5.3 µM at LYP C129/231S [4] (setting [7]); roughly 70 µM at LYP C129/231S [4] (setting [8]). The “Phosphorylation of Lck at Y505 (cellular CD45 inhibition)” value with Jurkat TAg cells (JTAg cells) was “no change in phosphorylation levels at position Y505”. Also, the “Phosphorylation of ERK1/2” value in the assay on Jurkat TAg cells (TCR stimulated JTAg cells) was “increased phosphorylation levels”. Moreover, the “Phosphorylation of Lck at Y394 (cellular LYP inhibition)” value with Jurkat TAg cells (TCR stimulated JTAg cells) was “increase in phosphorylation at Y394”. The “Phosphorylation of ZAP-70” value in the assay on Jurkat TAg cells (TCR stimulated JTAg cells) is listed as “increased phosphorylation levels”.
